ChEMBL document CHEMBL4118130, “Modular synthesis of new C-aryl-nucleosides and their anti-CML activity” (Bioorg Med Chem Lett, 2018)
pIC50: −log10 of the molar value. Active and inactive are the calls of the source. The rule behind the calls is not given here.

How the values were obtained:
K562 [1] = test: Cytotoxicity in drug sensitive human K562 cells assessed as reduction in cell viability at 10 uM incubated for 48 hrs by XTT assay relative to imatinib; format: functional
K562 [2] = test: Induction of apoptosis in drug sensitive human K562 cells assessed as induction of caspase-3 cleavage after 6 hrs by Western blot method; format: functional, cell-based
Outline: (§1)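 Cell lysates were probed by western blot for procaspase 3 and for PARP, its preferred substrate, in K562-S and K562-R cells. Cleavage was scored after 6 h and 24 h of treatment.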

K-562R [3] = test: Induction of apoptosis in imatinib-resistant human K562R cells assessed as induction of PARP cleavage after 6 hrs by Western blot method; format: functional, cell-based; outline: as §1
K562 [4] = test: Potency index, ratio of IC50 for AICAR to IC50 for test compound in drug sensitive human K562 cells assessed as reduction cell viability incubated for 48 hrs by XTT assay; format: functional
K-562R [5] = test: Induction of apoptosis in imatinib-resistant human K562R cells assessed as induction of PARP cleavage after 24 hrs by Western blot method; format: functional, cell-based; outline: as §1
K562 [6] = test: Induction of apoptosis in drug sensitive human K562 cells assessed as induction of PARP cleavage after 6 hrs by Western blot method; format: functional, cell-based; outline: as §1
K562 [7] = test: Induction of apoptosis in drug sensitive human K562 cells assessed as induction of caspase-3 cleavage after 24 hrs by Western blot method; format: functional, cell-based; outline: as §1
K562 [8] = test: Cytotoxicity in drug sensitive human K562 cells assessed as reduction cell viability incubated for 48 hrs by XTT assay; format: functional, cell-based; conditions: for pIC50: K562, 48 h
Outline: (§2)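 K562-S (imatinib-sensitive) or K562-R (imatinib-resistant) CML cells were exposed to a range of concentrations for 48 h. Viability was read by XTT, and the IC50 was derived from the dose-response.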

K-562R [9] = test: Induction of apoptosis in imatinib-resistant human K562R cells assessed as induction of caspase-3 cleavage after 24 hrs by Western blot method; format: functional, cell-based; outline: as §1
K562 [10] = test: Inhibition of autophagy in drug sensitive human K562 cells assessed as reduction in LC3-II accumulation by Western blot method; format: functional, cell-based
Outline: (§3)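 Western blot of LC3 lipidation and cleavage, scored as conversion of LC3-I to LC3-II, in K562-S and K562-R cells. Untreated cells served as the baseline for LC3-II accumulation.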

K-562R [11] = test: Inhibition of autophagy in imatinib-resistant human K562R cells assessed as reduction in LC3-II accumulation by Western blot method; format: functional, cell-based; outline: as §3
K562 [12] = test: Induction of apoptosis in drug sensitive human K562 cells assessed as induction of PARP cleavage after 24 hrs by Western blot method; format: functional, cell-based; outline: as §1
K-562R [13] = test: Induction of apoptosis in imatinib-resistant human K562R cells assessed as induction of caspase-3 cleavage after 6 hrs by Western blot method; format: functional, cell-based; outline: as §1
K-562R [14] = test: Cytotoxicity in imatinib-resistant human K562R cells assessed as reduction cell viability incubated for 48 hrs by XTT assay; format: functional, cell-based; outline: as §2

SMILES | Activity (K562 [1]) | further results
COc1ccc(-c2ccco2)cc1[C@@H]1O[C@H](COC(C)=O)[C@@H](OC(C)=O)[C@H]1OC(C)=O | Active | –
COc1ccc(-c2cccc3ccccc23)cc1[C@@H]1O[C@H](CO)[C@@H](O)[C@H]1O | Active | –
COc1ccc(-c2cccs2)cc1[C@@H]1O[C@H](CO)[C@@H](O)[C@H]1O | Active | –
COc1ccc(-c2cccn2C)cc1[C@@H]1O[C@H](COC(C)=O)[C@@H](OC(C)=O)[C@H]1OC(C)=O | Active | –
COc1ccc(-c2ccc(C)cc2)cc1[C@@H]1O[C@H](CO)[C@@H](O)[C@H]1O | Active | –
COc1ccc(-c2ccccc2)cc1[C@@H]1O[C@H](CO)[C@@H](O)[C@H]1O | Active | –
COc1ccc(C#Cc2ccc(C)cc2)cc1[C@@H]1O[C@H](COC(C)=O)[C@@H](OC(C)=O)[C@H]1OC(C)=O | Active | –
COc1ccc(C#Cc2ccc(F)cc2)cc1[C@@H]1O[C@H](CO)[C@@H](O)[C@H]1O | Active | –
COc1ccc(C#Cc2ccccc2)cc1[C@@H]1O[C@H](CO)[C@@H](O)[C@H]1O | Active | –
COc1ccc(C#Cc2ccc(C)cc2)cc1[C@@H]1O[C@H](CO)[C@@H](O)[C@H]1O | Active | –
COc1ccc(C#Cc2ccc(OC)c([C@@H]3O[C@H](CO)[C@@H](O)[C@H]3O)c2)cc1 | Active | –
COc1ccc(C#Cc2ccccc2)cc1[C@@H]1O[C@H](COC(C)=O)[C@@H](OC(C)=O)[C@H]1OC(C)=O | inactive | –
COc1ccc(-c2cc3ccccc3s2)cc1[C@@H]1O[C@H](COC(C)=O)[C@@H](OC(C)=O)[C@H]1OC(C)=O | >30 - 80% | Activity (K562 [2]): inactive; Activity (K-562R [3]): inactive; Ratio IC50 (K562 [4]): 200; Activity (K-562R [5]): inactive; Activity (K562 [6]): inactive; Activity (K562 [7]): inactive; Activity (K562 [8]): Dose-dependent effect; pIC50 (K562 [8]): 5.40; Activity (K-562R [9]): inactive; inhibition (K562 [10]): Active; inhibition (K-562R [11]): Active; Activity (K562 [12]): inactive; Activity (K-562R [13]): inactive; pIC50 (K-562R [14]): 5.54
COc1ccc(-c2ccc3[nH]ccc3c2)cc1[C@@H]1O[C@H](COC(C)=O)[C@@H](OC(C)=O)[C@H]1OC(C)=O | Active | –
COc1ccc(C#Cc2ccc(OC)c([C@@H]3O[C@H](COC(C)=O)[C@@H](OC(C)=O)[C@H]3OC(C)=O)c2)cc1 | >30% | –
COc1ccc(-c2ccccc2)cc1[C@@H]1O[C@H](COC(C)=O)[C@@H](OC(C)=O)[C@H]1OC(C)=O | Active | –
COc1ccc(-c2ccco2)cc1[C@@H]1O[C@H](CO)[C@@H](O)[C@H]1O | Active | –
COc1ccc(-c2ccc3[nH]ccc3c2)cc1[C@@H]1O[C@H](CO)[C@@H](O)[C@H]1O | Active | –
COc1ccc(-c2cccn2C)cc1[C@@H]1O[C@H](CO)[C@@H](O)[C@H]1O | Active | –
COc1ccc(-c2ccc(C)cc2)cc1[C@@H]1O[C@H](COC(C)=O)[C@@H](OC(C)=O)[C@H]1OC(C)=O | Active | –
COc1ccc(-c2cccs2)cc1[C@@H]1O[C@H](COC(C)=O)[C@@H](OC(C)=O)[C@H]1OC(C)=O | >30% | –
COc1ccc(C#Cc2ccsc2)cc1[C@@H]1O[C@H](CO)[C@@H](O)[C@H]1O | Active | –
Cc1ccc(NC(=O)c2ccc(CN3CCN(C)CC3)cc2)cc1Nc1nccc(-c2cccnc2)n1 [IMATINIB] | – | pIC50 (K562 [8]): 5.96; pIC50 (K-562R [14]): < 4.30
NC(=O)c1ncn([C@@H]2O[C@H](CO)[C@@H](O)[C@H]2O)c1N [ACADESINE] | – | pIC50 (K-562R [14]): 3.10
COc1ccc(-c2cccc3ccccc23)cc1[C@@H]1O[C@H](COC(C)=O)[C@@H](OC(C)=O)[C@H]1OC(C)=O | >30% | –
COc1ccc(-c2cc3ccccc3s2)cc1[C@@H]1O[C@H](CO)[C@@H](O)[C@H]1O | 16% | –
COc1ccc(C#Cc2ccc(F)cc2)cc1[C@@H]1O[C@H](COC(C)=O)[C@@H](OC(C)=O)[C@H]1OC(C)=O | Active | –
COc1ccc(C#Cc2ccsc2)cc1[C@@H]1O[C@H](COC(C)=O)[C@@H](OC(C)=O)[C@H]1OC(C)=O | inactive | –
